# Source: PubChem BioAssay (several laboratories)
# APP 5'UTR act: activators of APP 5'UTR luciferase reporter, primary screen, SH-SY5Y cells; SH-SY5Y APP 5'UTR luciferase reporter, luminescence; zero percent = DMSO vehicle wells; activation, % at 2 µM; 190,000 tested, 1% active; AID 1276, 2008;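 active means activation above a set limit, based on mean plus 3 SD of controls, cut at about 140% in these data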
# NF-kB neuron act: activators of NF-kB expression in neurons, primary screen, cell-based, HTS | fold change at 12.5 µM | 190,000 tested, 1.6% active | human neuronal cells, NF-kB reporter expression; hits give high values; in the data active means fold change above about 3.3
# STAT3 blocker: IL-6 driven STAT3 reporter inhibitors, primary screen, U3A cells, luciferase, luminescence, MLSCN library; IL-6 STAT3-luciferase reporter; host cell line lacks STAT1; inhibition, % at 5.5 µM; 190,000 tested, 0.89% active; AID 862, 2007;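 active means inhibition above the mean inhibition across all screened compounds plus 3 SD, cut at about 44% in these data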;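 further: 0% = DMSO only wells and 100% = 100 µM nifuroxazide control wells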
# STAT3 act-1: IL-6 driven STAT3 reporter potentiators, primary screen, U3A cells, luciferase, luminescence, MLSCN library. IL-6 STAT3-luciferase reporter; 100% = signal with IL-6 EC80 alone. activation (% of control), % at 5.6 µM. 190,000 tested, 0.91% active. AID 871, 2007;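 active means activation above the screen-wide mean of compound activation plus 3 SD, cut at about 130% in these data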;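 further: 0% = background luminescence of wells with medium and substrate only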
#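 Material: STAT3-luciferase reporter U3A cells. Controls: IL-6-treated wells, 100% activation. Read-out: % activation versus median of IL-6-stimulated wells. Probe or stimulus: IL-6 stimulus at 33 ng/mL final. Timing: compound 1 h, then IL-6 6 h at 37 °C. Signal: reporter luminescence signal.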
# STAT1 act-1: STAT1 signaling activators, primary screen, cell-based, HTS, luciferase reporter | NIH 3T3 STAT1-luciferase reporter, IFN-gamma, luminescence; 100% = IFN-gamma alone, no compound | activation (% of control), % at 5.5 µM | 200,000 tested, 2.6% active | AID 932, 2007;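 active means activation above the screen-wide mean activation plus 3 SD, cut at about 130% in these data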;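 further: raw ratio to IFN-gamma control signal so 100% means no change and 0% no light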
# STAT1 inh: STAT1 signaling inhibitors, primary screen, cell-based, HTS, luciferase reporter; AID 920, 2007; 200,000 tested, 0.35% active; NIH 3T3 STAT1-luciferase reporter, IFN-gamma, luminescence; inhibition, % at 5.5 µM;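 active means inhibition above a set limit, the mean inhibition across all tested compounds plus 3 SD, cut at about 34% in these data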;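 further: 0% = IFN-gamma with DMSO and 100% = IFN-gamma with 300 µM nifuroxazide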
# STAT3 act-2: STAT3 reporter potentiators, retest of hits, confirmation, U3A cells, luciferase, luminescence; shares compounds with STAT3 act-1; IL-6 potentiation; U3A cells lack STAT1; 100 means same as IL-6 alone; potentiation (% of control), % at 5.7 µM; 1,200 tested, 64% active;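 active means percent activation of the STAT3 luciferase reporter above a set limit taken from the earlier primary screen, cut at about 130% in these data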;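 further: 0% = background signal of medium plus substrate and 100% = median of IL-6 with DMSO wells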
# NFkB act 2: NF-kB reporter activators in human cells, counter-screen for STAT3 activator project | shares compounds with STAT3 act-1 | NF-kappaB reporter activation | activation (% of control), % at 5.7 µM | 1,200 tested, 11% active | AID 1309, 2008; in the data active means activation above about 120%;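 further: reporter induced by TNF-alpha stimulation; 100% = median of stimulated DMSO wells and 0% = no signal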
# STAT1 act-2: STAT1 reporter activators, IFN-gamma induced, counter-screen for STAT3 activator project, cell-based, NIH 3T3, luciferase luminescence; shares compounds with STAT3 act-1; NIH 3T3 STAT1-luciferase reporter; activation (% of control), % at 5.7 µM; 1,200 tested, 13% active;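 active means activation above the solvent-only control well mean plus 3 SD, set per screening run, cut at about 120% in these data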;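 further: 100% = IFN-gamma with DMSO median signal so 100% means no change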
# * = called active by the depositor; nt = not tested or not shown. The list is not random: actives were taken first. Their share in the collection is about 4.9%.
SMILES,APP 5'UTR act,NF-kB neuron act,STAT3 blocker,STAT3 act-1,STAT1 act-1,STAT1 inh,STAT3 act-2,NFkB act 2,STAT1 act-2
COc1cc(/C=N/NC(=S)NC(C)C)ccc1OCC(=O)Nc1c(C)cc(C)cc1C,0,1.2,-60,147*,94,7,137*,99,102
CC(C)(C)C(O)(CC#CCN1CCCC1)c1ccccc1 (stereo unspecified),5,0.95,5,99,96,2,nt,nt,nt
Cc1csc(-c2coc3cc(O)cc(C)c3c2=O)n1,38,2.1,-52,148*,124,-26,160*,106,131*
C=CCn1c(N)c(C(=O)Nc2ccccc2OC)sc1=S,-3,0.85,-1,105,99,1,nt,nt,nt
C=CCOC(=O)C1=C[C@H](c2cn(C(C)=O)c3ccccc23)C[C@H](OCCCCO)O1,1,1.1,nt,nt,74,29,nt,nt,nt
CCOC(=O)C1=C(CSc2nc(-c3ccccc3)ccc2C#N)OC(N)=C(C#N)C1c1cccnc1 (stereo unspecified),43,3.8*,-48,137*,107,-8,129,120,117
Cn1nc(-c2ccccc2)c2nc3ccccc3nc21,-4,1,-51,150*,88,14,140*,105,93
CC1(C)CC(=O)C(C=NCc2ccc3c(c2)OCO3)=C(O)C1,-6,1.4,-18,116,99,1,nt,nt,nt
Cc1[nH]nc(N)c1N=Nc1ccc(Br)cc1,21,1.1,12,94,108,-12,nt,nt,nt
O=C(O)C1CCCN(S(=O)(=O)c2ccc3c(c2)OCCO3)C1 (stereo unspecified),-18,1.3,-6,107,104,-6,nt,nt,nt
CC(C)c1nc2oc3ccccc3c(=O)c2c(=O)n1-c1ccccc1,19,1.7,-73,159*,103,-3,132,103,113
CNC(=O)CSc1nnc(SCCC(=O)O)s1,19,1.1,8,94,95,6,nt,nt,nt
Cc1c(C(=O)Nc2ccc(Cl)cn2)oc2ccccc12,-2,2,-109,195*,106,-14,197*,134*,138*
CS(=O)(=O)N1CCN(c2ccc(NC(=S)NC(=O)c3cccs3)cc2)CC1,14,1.2,10,95,100,-1,nt,nt,nt
Oc1ccccc1C1CC(c2cccs2)=NC(c2ccc(Cl)cc2)N1 (stereo unspecified),51,1.2,-45,140*,68,33,139*,108,91
N/C(=N\OC(=O)c1cccc(Br)c1)c1ccc(Br)cc1,-5,0.98,-18,124,98,2,nt,nt,nt
COc1cccc(C(=O)/C=C/c2ccc(OCC#N)c(OC)c2)c1,-14,1.4,5,96,102,-3,nt,nt,nt
COC(=O)c1ccc(C(=O)NC(=S)Nc2ccc3nc(SC)sc3c2)cc1,-3,1.1,4,97,108,-9,nt,nt,nt
Cc1ccc(OC(=O)c2ccc(Br)o2)cc1,-3,1.3,5,97,95,6,nt,nt,nt
CCOC(=O)C1=C(CSc2nc(-c3ccccc3)ccc2C#N)OC(N)=C(C#N)C1c1ccccc1 (stereo unspecified),76,1.9,-6,102,102,-3,nt,nt,nt
Cc1cc(C(=O)N2CCc3c([nH]c4ccccc34)C2c2cccc(Cl)c2)nn1C (stereo unspecified),-6,0.8,-53,153*,99,1,202*,112,122*
Cc1cccc2nc(CSc3nc4[nH]ncc4c(=O)n3-c3ccccc3Cl)cc(=O)n12,5,0.62,-30,136*,79,23,152*,96,88
